Measured values published in ChEMBL document CHEMBL1126660, “Nonpeptide angiotensin II antagonists: N-phenyl-1H-pyrrole derivatives are angiotensin II receptor antagonists” (J Med Chem, 1993).

What was measured:
Oryctolagus cuniculus [1] = organism: Oryctolagus cuniculus; test: Compound was evaluated for antagonism of angiotensin II induced contraction of rabbit aorta rings.; format: functional; conditions: read-out: pA2 (converted)
Summary of the method: (§1)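 Paired rabbit aortic rings: control ring given increasing AII concentrations at 30-min intervals; second ring given AII with antagonist added 5 min beforehand. Responses expressed as % of control ring maximal contraction; pD2 for AII from concentration-response curves, pA2 by Schild analysis.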

[2] = target: T1, Type-2 angiotensin II receptor (Rattus norvegicus, UniProt P35351); test: Activity against low affinity Angiotensin II receptor, type 2 was measured from the ability to inhibit [125I]angiotensin II binding to rat uterine membrane
T1 sequence (P35351 whole entry): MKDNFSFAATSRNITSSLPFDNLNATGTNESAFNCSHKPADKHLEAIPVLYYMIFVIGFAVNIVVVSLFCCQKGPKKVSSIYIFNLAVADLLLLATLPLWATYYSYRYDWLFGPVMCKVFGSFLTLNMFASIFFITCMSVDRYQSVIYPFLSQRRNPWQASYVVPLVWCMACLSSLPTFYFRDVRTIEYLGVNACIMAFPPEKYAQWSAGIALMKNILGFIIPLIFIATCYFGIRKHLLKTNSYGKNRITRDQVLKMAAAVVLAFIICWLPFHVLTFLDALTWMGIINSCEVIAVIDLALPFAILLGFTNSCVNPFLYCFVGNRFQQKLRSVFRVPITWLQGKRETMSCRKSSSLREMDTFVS

[3] = target: T2, Type-1 angiotensin II receptor B (Rattus norvegicus, UniProt P29089); test: Activity against high affinity Angiotensin II receptor, type 1 was measured from the ability to inhibit [125I]angiotensin II binding to rat uterine membrane.
T2 sequence (P29089 whole entry): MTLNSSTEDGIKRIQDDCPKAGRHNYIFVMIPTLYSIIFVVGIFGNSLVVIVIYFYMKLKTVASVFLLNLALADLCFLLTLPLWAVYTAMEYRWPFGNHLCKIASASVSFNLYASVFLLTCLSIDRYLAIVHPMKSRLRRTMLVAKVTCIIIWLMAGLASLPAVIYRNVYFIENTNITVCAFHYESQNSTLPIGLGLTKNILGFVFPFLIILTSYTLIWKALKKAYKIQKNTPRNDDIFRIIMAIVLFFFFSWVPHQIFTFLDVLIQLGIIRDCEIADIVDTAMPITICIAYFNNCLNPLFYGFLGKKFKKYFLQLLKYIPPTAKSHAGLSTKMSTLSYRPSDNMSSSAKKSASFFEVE

Oryctolagus cuniculus [4] = organism: Oryctolagus cuniculus; test: Evaluated for antagonism of angiotensin II induced contraction of rabbit aorta rings; format: functional; conditions: read-out: pA2 (converted); summary of the method: as §1

IC50 [2] [nM]	IC50 [3] [nM]	Compound	Kb (Oryctolagus cuniculus [1]) [nM]	Kb (Oryctolagus cuniculus [4]) [nM]
220000	–	CCCCc1nc(CCCC)n(Cc2ccc(-n3ccc(-c4nnn[nH]4)c3)cc2)n1	–	–
3300	170	CCCCc1nc(Cl)c(CO)n1Cc1ccc(-c2ccccc2C(=O)O)cc1	–	–
–	6.5	CCCCc1nc(CCCC)n(Cc2ccc(-c3ccccc3-c3nnn[nH]3)cc2)n1	–	–

Continued, molecule first:

Compound	IC50 [2] [nM]	IC50 [3] [nM]	Kb (Oryctolagus cuniculus [1]) [nM]	Kb (Oryctolagus cuniculus [4]) [nM]
CCCCc1nc(Cl)c(CO)n1Cc1ccc(-n2cccc2C(=O)O)cc1	–	–	1260	–
CCCCc1nc(Cl)c(CO)n1Cc1ccc(-c2ccccc2-c2nnn[nH]2)cc1 [LOSARTAN]	–	–	7.94	–
CCCCc1nc(CCCC)n(Cc2ccc(-n3c(Cl)cc(Cl)c3-c3nnn[nH]3)cc2)n1	810000	52	–	20
